Data on 12 molecules can be found in the M2OR odorant receptor database.

What all share (conditions): stereoisomer not certain
One assay has as its target T1, UniProt E1BM68.
T1 sequence (whole entry): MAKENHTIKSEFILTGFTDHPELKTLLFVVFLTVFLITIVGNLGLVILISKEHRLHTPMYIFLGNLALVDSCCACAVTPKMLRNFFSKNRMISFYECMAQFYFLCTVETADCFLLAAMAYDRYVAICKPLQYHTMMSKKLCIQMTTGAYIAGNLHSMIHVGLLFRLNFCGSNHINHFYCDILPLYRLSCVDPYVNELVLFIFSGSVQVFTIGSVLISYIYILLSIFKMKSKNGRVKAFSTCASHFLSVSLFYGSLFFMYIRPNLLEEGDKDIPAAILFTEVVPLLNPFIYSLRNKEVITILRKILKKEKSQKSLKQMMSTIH
The method, boiled down: (§1)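 Each entry records the cell line, G-protein, co-transfected protein and tags used. Methods varied with the source, often transient luciferase assays in mammalian cell lines. A receptor–molecule pair is called responsive (active) if the original authors judged its signal statistically different from baseline and non-responsive (inactive) otherwise.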

The next assay addresses T2, UniProt E9QAT7.
T2 sequence (whole entry): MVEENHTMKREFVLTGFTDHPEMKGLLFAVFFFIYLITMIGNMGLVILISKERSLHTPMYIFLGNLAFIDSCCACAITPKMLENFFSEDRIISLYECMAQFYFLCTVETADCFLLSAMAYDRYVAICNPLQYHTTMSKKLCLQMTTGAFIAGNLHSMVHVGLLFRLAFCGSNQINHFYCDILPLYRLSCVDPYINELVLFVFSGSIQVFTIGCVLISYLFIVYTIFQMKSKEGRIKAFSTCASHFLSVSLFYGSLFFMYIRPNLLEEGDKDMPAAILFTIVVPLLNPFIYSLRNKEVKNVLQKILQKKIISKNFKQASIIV
The method, boiled down:
as §1

The next assay has as its target T3, UniProt E9Q9Z6.
T3 sequence (whole entry): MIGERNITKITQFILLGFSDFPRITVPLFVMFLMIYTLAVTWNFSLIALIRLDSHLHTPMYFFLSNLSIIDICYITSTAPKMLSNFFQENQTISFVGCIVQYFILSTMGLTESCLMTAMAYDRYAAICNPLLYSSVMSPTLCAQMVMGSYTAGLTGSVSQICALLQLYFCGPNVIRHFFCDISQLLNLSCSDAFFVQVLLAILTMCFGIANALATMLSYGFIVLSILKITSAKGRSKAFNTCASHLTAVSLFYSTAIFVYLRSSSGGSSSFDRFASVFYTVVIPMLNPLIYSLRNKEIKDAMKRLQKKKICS
In outline:
as §1

For `Cc1cnc(C)cn1`, in the assay with UniProt E1BM68, the “odorant receptor agonist call” value was “active”. Besides, in the assay with UniProt E9QAT7, the “odorant receptor agonist call” value is “inactive”. Regarding `CC1=NC(C)C(C)S1` (configuration not stated), the “odorant receptor agonist call” value with UniProt E1BM68 and with UniProt E9QAT7 was “active” each time.

Consider `Cc1cnc(C)c(C)n1`, for which the “odorant receptor agonist call” value with UniProt E1BM68 and in the assay with UniProt E9QAT7 was “active” each time.

As for `CCC(=O)OCC(C)(C)OC(C)C1CCCC(C)(C)C1` (configuration not stated), in the assay with UniProt E9Q9Z6, the “odorant receptor agonist call” value was “inactive”. `OC1CCCCCCCCCCCCCC1`: the “odorant receptor agonist call” value in the assay with UniProt E9Q9Z6 was “active”. Consider `CC(=O)c1c(C)c([N+](=O)[O-])c(C(C)(C)C)c([N+](=O)[O-])c1C`, for which the “odorant receptor agonist call” value with UniProt E9Q9Z6 is “active”. In the case of `COc1nccnc1CC(C)C`, the “odorant receptor agonist call” value with UniProt E1BM68 is “active”. The “odorant receptor agonist call” value with UniProt E9QAT7 is “inactive”.

For `CC1CCCCCCCCCCCC(=O)C1` (configuration not stated), in the assay with UniProt E9Q9Z6, the “odorant receptor agonist call” value is “active”. Same read-out and setting: under `O=C1CCCCCCCCC1` stands “inactive”; under `O=C1C=CCCCCCCCCCCCCO1`, “active”. Turning to `CC1CCc2nccnc21` (configuration not stated), the “odorant receptor agonist call” value with UniProt E1BM68 was “active”. Also, the “odorant receptor agonist call” value with UniProt E9QAT7 is “inactive”. With `CC1CC=CCCCCCCCCC(=O)C1` (configuration not stated), the “odorant receptor agonist call” value with UniProt E9Q9Z6 is “active”.
